Only some compounds are listed: those with a hit (about 4.8% of all), similar ones and a draw of the others.
GPR7 antag = GPR7 receptor antagonists, primary screen, cell-based, fluorescence, single concentration; Neuropeptides B/W receptor type 1 (Homo sapiens), P48145; 290,000 compounds, 1.1% hits; GPR7-expressing cells, fluorescence antagonist assay; inhibition, % at 4.4 µM; in the data active means inhibition above about 16%, passing the limit was not always enough;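 further: cells stimulated with the agonist NPW; 0% = agonist with vehicle and 100% = vehicle without agonist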
Target sequence (P48145 whole entry, looked up): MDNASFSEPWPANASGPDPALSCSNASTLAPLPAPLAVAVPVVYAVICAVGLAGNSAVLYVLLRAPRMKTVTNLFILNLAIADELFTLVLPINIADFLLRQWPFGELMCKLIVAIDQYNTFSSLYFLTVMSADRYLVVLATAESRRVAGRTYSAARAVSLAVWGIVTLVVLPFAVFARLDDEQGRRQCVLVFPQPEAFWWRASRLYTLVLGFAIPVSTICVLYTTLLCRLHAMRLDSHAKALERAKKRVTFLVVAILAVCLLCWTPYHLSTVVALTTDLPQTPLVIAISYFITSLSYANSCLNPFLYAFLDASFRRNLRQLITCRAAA
T cruzi repl = inhibitors of intracellular T. cruzi growth, primary screen, luminescence, NIH3T3 host cells; T. cruzi beta-gal in NIH3T3, 90 h; inhibition, % (concentration not given with the values); 300,000 compounds, 1.4% hits; AID 1885, 2009;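 active means mean inhibition across valid replicates above about 55%, limit read from the data; inconclusive means mean below that limit but half or more replicates reach it; inactive means mean below it, under half of replicates reach it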;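 further: signal also drops with host cell toxicity which is not excluded here; 0% = plate median of DMSO wells and 100% = zero luminescence signal; higher percent means less beta-gal luminescence so fewer parasites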
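System: NIH/3T3 fibroblasts plus reporter T. cruzi. Medium: DMEM plus 2% FBS. Probe or stimulus: 5000 reporter trypomastigotes per well. Compound: single 50 nL compound addition per well in DMSO. Incubation: co-culture of at least 90 h after 3 h attachment. Detection: GalScreen β-gal luminescence, detergent lysis, 60 min. Evaluation: parasite load inhibition, %.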
697 NFkB inh = inhibitors of PMA/ionomycin-induced NF-kB reporter, 697 cells, primary screen, B-cell NF-kB inhibitor project, cell-based, luminescence, uHTS; 330,000 compounds, 0.33% hits; inhibition, % at 4 µM; 697 B-cell NF-kB luciferase reporter, 16 h; in the data active means inhibition above about 35%
HSF1 inh = HSF1 inhibitors in luciferase reporter cells, primary screen, cell-based, NIH3T3, luminescence; NIH3T3-HGL HSE-luciferase, MG132-induced, luminescence 8 h; stronger effect = lower value; activity change, negative = inhibition, % at 7.5 µM (by protocol); 300,000 compounds, 0.77% hits;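 active means more than half of replicate wells show activity change below -50%, luminescence cut by over half; inconclusive means some wells, but at most half, below -50%; inactive means no replicate well below -50%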;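 further: luciferase reports HSF-1 transcriptional activity via heat shock element; 0% = median of DMSO wells and -100% = zero luminescence signal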
Jurkat NFkB inh = inhibitors of induced NF-kB luciferase reporter, primary screen, TCR NF-kB activation inhibitor project, cell-based, luminescence, uHTS. inhibition, % at 4 µM. 330,000 compounds, 0.53% hits. Jurkat, PMA/ionomycin-induced NF-kB luciferase reporter. AID 435003, 2010; in the data active means inhibition above about 50%
HSF1 activator = HSF-1 activators, primary screen, NIH3T3-HGL cells, MG132 stress, luminescence, single point; NIH3T3-HGL HSF-1 luciferase reporter, 8 h; 100% = twice DMSO control signal; activation, % at 9 µM; 300,000 compounds, 1.7% hits;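 active means mean replicate activation of at least 50% with a set share of replicates each reaching 50%; inconclusive means only one of those two conditions met; inactive means mean below 50% and too few replicates reaching it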;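 further: 0% = median of the neutral control wells and 100% = twice that signal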
Active calls of the source: *; ? = inconclusive; . = no result shown.

SMILES	GPR7 antag	T cruzi repl	697 NFkB inh	HSF1 inh	Jurkat NFkB inh	HSF1 activator
CCOc1ccc(S(=O)(=O)Nc2ccc(C(=O)N3CC(C)OC(C)C3)cc2)cc1 (stereo not given)	.	1	2	5	21	-18
C=CC(=O)Oc1ccc(N2Cc3ccccc3C2=O)cc1	.	-9	-51	63	-29	70*
CCc1ccc(NC(=O)CSc2nnc(CNC(=O)c3ccc(OC)cc3)o2)cc1	2	33	-3	0	17	2
Cc1ccc(-c2cnc(-c3ccncc3)o2)cc1	1	14	-27	25	-82	35
Cc1nc(SCC(=O)Nc2cc(C(N)=O)cc(C(N)=O)c2)c2c(C)c(C)sc2n1	-6	-11	12	-5	1	3
NC(=O)CNC(=O)[C@@H]1CC2(CC(c3ccc(Cl)cc3)=NO2)CN1C(=O)c1ccc(Br)cc1 (stereo not given in full)	-8	2	4	5	8	14
O=C(Nc1c(C(=O)N2CCCCC2)cnn1-c1ccccc1)c1ccccc1F	-13	-5	19	-7	17	3
CN1CCSc2ccc(C(=O)Nc3cc(F)ccc3F)cc21	-14	4	-4	53	-133	76*
Nn1c(SCC(=O)NCc2ccccc2)nnc1C1CC1	-11	-9	-10	12	-4	52*
COC(=O)c1ccc(NC(=O)COc2ccc([N+](=O)[O-])cc2)cc1	13	6	5	-10	9	11
O=C(NC(=Nc1nc2ccccc2o1)NC(=O)c1ccccc1)c1ccccc1	-5	-2	-61	8	-66	6
Cn1c(N2CCOCC2)c(/C=N/OC(=O)c2ccc(F)cc2)c2ccccc21	-3	65*	28	-8	27	-10
CCOC(=O)c1ccc(COc2ccc(C(C)C)cc2)o1	-10	-8	-86	25	-35	54*
O=c1cc(NCCc2ccccc2)c2ccccc2o1	4	-13	-64	23	-33	57*
CC(=O)N/C(=C\c1ccccc1)C(=O)OCC(=O)Nc1cc(S(=O)(=O)N(C)C)ccc1Cl	.	.	-6	.	11	.
CCc1nc(N=C(N)N)nc2ccccc12	-2	?	-22	-6	-4	-6
CCOc1cc(/C=C/C(=O)c2ccc3c(c2)OCCO3)ccc1OCC(=O)N(C)C	-2	-21	0	53	42	68*
COc1ccc(/C=C/C(=O)NC(=S)NCc2ccccc2)cc1OC	-2	4	0	31	-8	67*
CNC(=O)C(=O)NCC1OCCN1S(=O)(=O)c1ccc([N+](=O)[O-])cc1 (stereo not given)	0	21	-3	0	-4	-16
CC1(C)CSC(=NCCc2ccccc2)N1	-4	10	-27	-2	-12	1
O=C(COc1cc2oc(=O)c3c(c2cc1Cl)CCC3)Nc1ccc(CN2CCOCC2)cc1	-2	-3	0	2	-4	0
O=C(NCCN1CCCCC1)Nc1ccccc1Cl	6	-3	-12	-83*	-7	-86
N#C/C(=C\c1ccc(Cl)cc1)c1nc2ncccc2[nH]1	-18	5	-20	20	-2	54*
Cc1ccc(NC(=O)c2c(C(F)(F)F)nn(C)c2SCc2cccc(C(F)(F)F)c2)cc1C	-14	59*	-42	18	-4	39
CC(C)(C)NC(=O)CSc1ccc(S(=O)(=O)N2CCOCC2)cn1	.	.	4	.	1	.
SMILES	GPR7 antag	T cruzi repl	697 NFkB inh	HSF1 inh	Jurkat NFkB inh	HSF1 activator
O=C(Nc1nnc(-c2ccccc2)o1)C1CCCN1S(=O)(=O)c1cccs1 (stereo not given)	.	-7	15	-3	2	0
Cc1c(C(=O)Nc2nc3ccccc3[nH]2)oc2c(Cl)cccc12	-3	70*	-58	14	-45	19
CCN(CC)CCNc1ccc(CO)c2sc3ccccc3c(=O)c12	-4	64*	-11	2	-27	-1
COc1cccc(N/N=C/c2cccc(Br)c2O)c1	-3	65*	-7	-6	-35	-5
C/C(=N\NC(=O)c1c(C)nc2ccccn12)c1ccc(C(C)(C)C)cc1	-2	-3	-52	-55*	-26	-62
C[C@H](CO)N1C[C@H](C)[C@@H](CN(C)C(=O)NC2CCCCC2)Oc2c(NC(=O)C3CC3)cccc2C1=O	.	.	-2	.	5	.
O=c1oc2ccccc2c2c1C(c1ccc(Cl)cc1)Nc1ccc3ccccc3c1-2 (stereo not given)	2	35	-31	0	18	24
Cc1cccc(C(=O)Nc2sc(-c3ccccc3)cc2C(=O)O)c1	-9	1	-68	8	-40	16
Cc1ccc(NC(=O)OCCN2CCN(Cc3ccccc3)CCC2=O)cc1	18	-10	-15	-2	-17	-18
CCN(CCS(=O)(=O)c1ccc(Cl)cc1)C(=O)Nc1ccccc1	1	-1	14	-64*	-6	-73
O=S(=O)(NCC(c1cccnc1)N1CCN(c2ccc(F)cc2)CC1)c1cc(F)ccc1F (stereo not given)	5	58*	4	6	7	43
Cc1cc(C)nc(N/N=C/c2cccc3ccccc23)n1	1	-10	3	-1	-16	14
CCOC(=O)C1(Cc2cccc(OC)c2)CCCN(Cc2cc(C(C)C)n[nH]2)C1 (stereo not given)	2	-5	9	-3	9	-2
COc1ccc(/C=C/c2nc(N)nc(-c3ccccc3O)n2)cc1OC	-13	67*	10	-3	-11	-3
CC(=O)Nc1cccc(NC=C(C#N)C#N)c1	-9	0	20	-5	16	0
O=C(N/N=C/CCc1ccccc1)c1ccccc1	-2	-4	-11	32	-4	76*
CC1(C)CC(=O)C2=C(C1)OC(N)=C(C#N)C2c1ccccc1 (stereo not given)	11	-14	4	-54*	15	-61
O=C(OCCN1CCN(c2ncc(C(F)(F)F)cc2Cl)CC1)c1ccc(Cl)cc1	-12	-19	1	-80*	-11	-84
CN1CCN(NC(=O)c2cn(-c3ccccc3)nc2-c2cccc(Br)c2)CC1	0	56*	-22	0	0	-5
C#CCOn1c(-n2nc(C)cc2C)nc2ccccc2c1=O	10	-16	-17	4	11	11
Nc1ccc2c(c1)C(=O)c1ccccc1C2=O	.	-9	-61	-7	-67	1
O=C(CSc1ncnc2c1nnn2-c1ccc(F)cc1)NCC1CCCO1 (stereo not given)	-10	20	11	46	-9	74*

Compound activity as filed in PubChem BioAssay.
